The record followed here is ChEMBL document CHEMBL1139060, “4-[6-(2-Aminoethyl)naphthalen-2-yl]benzonitriles are potent histamine H3 receptor antagonists with high CNS penetration” (Bioorg Med Chem Lett, 2007).

Data set [1] in a line: Half life in rat at 1 mg/kg, iv. The conditions noted are these: in vivo. The class given is ADME, organism-based. Further details: dose 1 mg/kg, route intravenous.
The nature of data set [2]: Half life in rat at 1 mg/kg, po. Further details: dose 1 mg/kg, route oral. The class given is ADME, organism-based. The following applies: in vivo.
Data set [3] can be described thus: Oral bioavailability in rat at 1 mg/kg. The class given is ADME, organism-based. The conditions noted are these: in vivo.
Data set [4] can be described thus: Volume of distribution in rat at terminal phase at 1 mg/kg, iv. Also noted: dose 1 mg/kg, route intravenous. The conditions noted are these: in vivo, read-out: Vbeta. The class given is ADME, organism-based.
A short description of data set [5]: Cmax in rat at 1 mg/kg, po. The class given is ADME, organism-based. Also noted: dose 1 mg/kg, route oral. The following applies: in vivo.
Data set [6] in a line: AUC (0 to infinity) in rat at 1 mg/kg, po. Further details: time infinity, dose 1 mg/kg, route oral. The class given is ADME, organism-based. The conditions noted are these: plasma.
Data set [7] has as its target Histamine H3 receptor (Homo sapiens, UniProt Q9Y5N1). The experiment in a line: Displacement of [3H]N-alpha-methylhistamine from human cloned histamine H3 receptor expressed in C6 cells. Type of data set: cell-based. The method, boiled down:
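Radioligand displacement with [3H]N-α-methylhistamine on membranes from C6 cells carrying cloned human H3R. Ki derived from pKi.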

For data set [8], the target named is Histamine H3 receptor (Rattus norvegicus, UniProt Q9QYN8). The experiment in a line: Displacement of [3H]N-alpha-methylhistamine from histamine H3 receptor in rat cortical membranes. Type of data set: cell membranes, Membrane. The method, boiled down: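 Competitive binding on rat cerebral cortex membranes, displacing the radioligand [3H]N-α-methylhistamine. Ki obtained from pKi. At least 3 independent pKi determinations per compound.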
Chain of Histamine H3 receptor (Rattus norvegicus, UniProt Q9QYN8) (Q9QYN8 whole entry): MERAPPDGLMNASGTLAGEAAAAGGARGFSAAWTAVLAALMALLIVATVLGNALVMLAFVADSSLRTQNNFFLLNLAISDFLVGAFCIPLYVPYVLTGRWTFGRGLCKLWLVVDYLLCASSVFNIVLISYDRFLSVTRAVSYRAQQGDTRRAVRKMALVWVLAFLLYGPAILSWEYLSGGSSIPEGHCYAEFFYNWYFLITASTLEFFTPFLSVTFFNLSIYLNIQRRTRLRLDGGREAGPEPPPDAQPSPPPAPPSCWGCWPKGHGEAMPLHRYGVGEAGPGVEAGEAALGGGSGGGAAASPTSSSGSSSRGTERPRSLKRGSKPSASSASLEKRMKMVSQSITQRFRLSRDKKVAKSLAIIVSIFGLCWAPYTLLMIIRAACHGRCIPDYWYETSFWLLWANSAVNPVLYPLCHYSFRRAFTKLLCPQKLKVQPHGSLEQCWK
On the technique in general: Displacement assays read how much labelled ligand stays bound in the presence of the test substance.

Data set [9] is described as follows: Ratio of drug level in brain to plasma in rat at 5 mg/kg, iv. The class given is ADME, organism-based. Further details: dose 5 mg/kg, route intravenous. The method, boiled down: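 Rats given 5 mg/kg intravenously; brain and plasma drug concentrations measured one hour after dosing and expressed as a brain-to-plasma ratio.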
Data set [10] can be described thus: AUC (0 to infinity) in rat at 1 mg/kg, iv. The class given is ADME, organism-based. Also noted: time infinity, dose 1 mg/kg, route intravenous. The conditions noted are these: plasma.

Structures are written as SMILES.

Chain of Histamine H3 receptor (Homo sapiens, UniProt Q9Y5N1) (Q9Y5N1 whole entry): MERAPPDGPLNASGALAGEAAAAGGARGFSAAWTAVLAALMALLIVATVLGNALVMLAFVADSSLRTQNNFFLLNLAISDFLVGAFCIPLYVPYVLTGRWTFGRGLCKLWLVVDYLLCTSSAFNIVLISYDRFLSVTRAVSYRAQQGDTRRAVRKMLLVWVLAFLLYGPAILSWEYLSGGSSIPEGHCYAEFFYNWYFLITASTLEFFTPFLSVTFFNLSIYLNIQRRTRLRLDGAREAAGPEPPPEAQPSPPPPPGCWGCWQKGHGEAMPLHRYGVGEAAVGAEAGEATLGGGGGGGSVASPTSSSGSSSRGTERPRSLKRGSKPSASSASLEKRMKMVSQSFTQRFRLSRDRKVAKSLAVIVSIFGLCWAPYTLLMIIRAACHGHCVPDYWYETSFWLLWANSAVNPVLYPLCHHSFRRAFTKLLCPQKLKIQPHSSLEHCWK

Consider `C[C@@H]1CCCN1CCc1ccc2cc(-c3ccc(C#N)cc3)ccc2c1`, for which the half-life in data set [1] was 6.9 h; in data set [2], 6.5 h. This compound also had a bioavailability in [3] of 55%. In addition, the Vd in data set [4] is 6 L/kg. Also, in data set [5], the Cmax was 48 ng/mL. For the same compound, the AUC(0-inf) in data set [6] came to 890 ng·h/mL; in data set [10], 1640 ng·h/mL. Besides, the Ki stood at 0.24 nM at Histamine H3 receptor [7] and 2.48 nM at Histamine H3 receptor [8]. Moreover, in [9], the partition ratio (Kp) was 72.

Turning to `CC(C)C1CCCN1CCc1ccc2cc(-c3ccc(C#N)cc3)ccc2c1` (stereo unspecified), the Ki at Histamine H3 receptor [7] amounted to 27.3 nM; on Histamine H3 receptor [8], 233 nM.

For `N#Cc1ccc(-c2ccc3cc(CCN4CC[C@@H](O)C4)ccc3c2)cc1`, the values for the Ki at Histamine H3 receptor [7] and on Histamine H3 receptor [8] were 1.56 nM and 30.9 nM, respectively.

As for `C[C@@H]1CCCCN1CCc1ccc2cc(-c3ccc(C#N)cc3)ccc2c1`, the Ki at Histamine H3 receptor [7] was determined as 8.71 nM; on Histamine H3 receptor [8], 141 nM.

Regarding `N#Cc1ccc(-c2ccc3cc(CCN4CCC[C@@H]4CO)ccc3c2)cc1`, the values for the Ki on Histamine H3 receptor [7] and on Histamine H3 receptor [8] were 2.89 nM and 42.8 nM, respectively.

With `CCN(CC)CCc1ccc2cc(-c3ccc(C#N)cc3)ccc2c1`, the Ki on Histamine H3 receptor [7] turned out to be 0.84 nM; on Histamine H3 receptor [8] it was 12.5 nM.

Turning to `CCCN(C)CCc1ccc2cc(-c3ccc(C#N)cc3)ccc2c1`, the results for the inhibition constant (Ki) at Histamine H3 receptor [7] and on Histamine H3 receptor [8] were 2.09 nM and 25.7 nM, respectively.

`C[C@@H]1CCCN1CCCOc1ccc(-c2ccc(C#N)cc2)cc1`: the values for the Ki on Histamine H3 receptor [7] and on Histamine H3 receptor [8] were 0.22 nM and 1.96 nM, respectively.

As to `C[C@@H]1CCCN1CCc1cc2cc(-c3ccc(C#N)cc3)ccc2o1`, the half-life in data set [1] is 5.3 h; in data set [2] it was 5.2 h. Further, the Vd in data set [4] amounted to 12 L/kg. The concentration in [5] peaked (Cmax) at 29 ng/mL. For the same compound, the area under the curve AUC(0-inf) in [6] amounted to 349 ng·h/mL; in data set [10] it was 673 ng·h/mL.

Take `N#Cc1ccc(-c2ccc3cc(CCN4CCCC4)ccc3c2)cc1`: the inhibition constant (Ki) came out at 0.49 nM on Histamine H3 receptor [7] and 6.42 nM on Histamine H3 receptor [8].

As to `N#Cc1ccc(-c2ccc3cc(CCN4CCC[C@H]4CF)ccc3c2)cc1`, the inhibition constant (Ki) at Histamine H3 receptor [7] was found to be 0.81 nM; on Histamine H3 receptor [8], 9.77 nM.

In the case of `N#Cc1ccc(-c2ccc3cc(CCN4CCC[C@H]4CO)ccc3c2)cc1`, the Ki on Histamine H3 receptor [7] was 0.44 nM; at Histamine H3 receptor [8], 11 nM.

Consider `CC[C@@H]1CCCN1CCc1ccc2cc(-c3ccc(C#N)cc3)ccc2c1`, for which the inhibition constant (Ki) on Histamine H3 receptor [7] turned out to be 8.61 nM; at Histamine H3 receptor [8], 33.7 nM.

For `CCN(CCc1ccc2cc(-c3ccc(C#N)cc3)ccc2c1)C(C)C`, the inhibition constant Ki was 4.62 nM on Histamine H3 receptor [7] and 30.3 nM at Histamine H3 receptor [8].

Regarding `CC1CCCN1CCc1ccc2cc(-c3ccc(C#N)cc3)ccc2c1` (stereo unspecified), the inhibition constant (Ki) at Histamine H3 receptor [7] amounted to 0.18 nM; on Histamine H3 receptor [8] it was 1.24 nM.

For `N#Cc1ccc(-c2ccc3cc(CCN4CC=CC4)ccc3c2)cc1`, the inhibition constant Ki on Histamine H3 receptor [7] worked out at 3.31 nM; on Histamine H3 receptor [8], 66.1 nM.

`C[C@H]1CCCN1CCc1ccc2cc(-c3ccc(C#N)cc3)ccc2c1`: the inhibitory constant (Ki) amounted to 0.12 nM at Histamine H3 receptor [7] and 3.47 nM at Histamine H3 receptor [8].

For `CN(CCO)CCc1ccc2cc(-c3ccc(C#N)cc3)ccc2c1`, the Ki is 10.5 nM at Histamine H3 receptor [7] and 457 nM at Histamine H3 receptor [8].

Regarding `CN(C)[C@@H]1CCN(CCc2ccc3cc(-c4ccc(C#N)cc4)ccc3c2)C1`, the inhibition constant (Ki) turned out to be 20.1 nM on Histamine H3 receptor [7] and 100 nM on Histamine H3 receptor [8].

As to `CN(C)CCc1ccc2cc(-c3ccc(C#N)cc3)ccc2c1`, the results for the Ki at Histamine H3 receptor [7] and at Histamine H3 receptor [8] were 2.65 nM and 45.3 nM, respectively.

In the case of `CN(CCc1ccc2cc(-c3ccc(C#N)cc3)ccc2c1)C(C)(C)C`, the results for the inhibition constant (Ki) at Histamine H3 receptor [7] and on Histamine H3 receptor [8] were 1.09 nM and 27.9 nM, respectively.

Turning to `CC(C)CC1CCCN1CCc1ccc2cc(-c3ccc(C#N)cc3)ccc2c1` (stereo unspecified), the inhibitory constant (Ki) was determined as 273 nM at Histamine H3 receptor [7] and 465 nM at Histamine H3 receptor [8].

In general, half-life refers to the time in which the quantity being followed falls by half. A high value points to slow loss. As a reminder, the bioavailability is the share of a dose that reaches the circulation, judged against a reference dose that is usually intravenous. In general, Cmax refers to the maximum level reached in the sampled fluid or tissue. Usually AUC(0-inf) stands for total exposure, with the tail of the curve extrapolated. A word on the Ki: it is a measure of affinity in units of concentration, obtained from inhibition or displacement. One may read the Kp as the ratio of the level in a tissue or fluid to that in plasma or blood.
